Results on nine compounds are retold here after ChEMBL document CHEMBL3758146, “Synthesis and biological evaluation of quinazolin-4(3H)-one derivatives bearing dithiocarbamate side chain at C2-position as potential antitumor agents” (Eur J Med Chem, 2016).

Molecules are shown by their SMILES. Active and inactive are the calls of the source. No cut-off for these calls is given here.

The test system of one assay is CA46. The assay can be described thus: Cytotoxicity against human CA46 cells assessed as growth inhibition after 24 hrs by coulter counter analysis. It is filed as functional, cell-based. The following applies: CA46, 24 h.
Assay [1] has as its system MCF7. Nature of the assay: Cytotoxicity against human MCF7 cells assessed as growth inhibition after 48 hrs by sulforhodamine B assay. The following applies: MCF7, 48 h. In kind it is functional, cell-based.
In assay [2] the test system is HT-29. Nature of the assay: Cell cycle arrest in human HT-29 cells assessed as accumulation at G0/G1 phase at IC50 after 24 hrs by propidium iodide staining based FACS analysis (reference value: 50.25 +/- 1.19%). It is filed as functional. Background: Flow cytometry measures light scatter and fluorescence of single cells or particles in a stream.
In assay [3] the test system is HT-29. Nature of the assay: Cell cycle arrest in human HT-29 cells assessed as accumulation at S phase at IC50 after 24 hrs by propidium iodide staining based FACS analysis (reference value: 33.05 +/- 2.22%). In kind it is functional.
Assay [4] has as its system HT-29. Nature of the assay: Cell cycle arrest in human HT-29 cells assessed as accumulation at G2/M phase at IC50 after 24 hrs by propidium iodide staining based FACS analysis (reference value: 16.7 +/- 1.55%). In kind it is functional.
For assay [5], the system named is HT-29. The assay can be described thus: Induction of spindle assembly checkpoint in human HT-29 cells assessed as mitotic index after 2 hrs by immunostaining assay (reference value: 2.47 +/- 0.71). In kind it is functional.
The test system of assay [6] is HT-29. The assay can be described thus: Induction of spindle assembly checkpoint in human HT-29 cells assessed as mitotic index after 4 hrs by immunostaining assay (reference value: 3.13 +/- 1.01). It is filed as functional.
Assay [7] deals with HT-29. The assay can be described thus: Induction of spindle assembly checkpoint in human HT-29 cells assessed as mitotic index after 8 hrs by immunostaining assay (reference value: 2.81 +/- 0.82). It is filed as functional.
The test system of assay [8] is HT-29. The assay can be described thus: Induction of spindle assembly checkpoint in human HT-29 cells assessed as mitotic index after 16 hrs by immunostaining assay (reference value: 2.87 +/- 0.82). In kind it is functional.
For assay [9], the system named is HT-29. The assay can be described thus: Induction of DNA damage in human HT-29 cells assessed as gamma-H2AX foci formation at 2 uM after 1 to 2 hrs by DAPI staining based indirect immunofluorescence assay. In kind it is functional, cell-based. Summed up: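 HT29 cells exposed 1 or 2 h, DMSO as diluent control. After fixation, cells immunostained with mouse monoclonal anti-γ-H2AX (clone JBW301, 1:1500) and DNA counterstained with DAPI. γ-H2AX foci scored by indirect immunofluorescence.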

The test system of assay [10] is HT-29. The assay can be described thus: Induction of DNA damage in human HT-29 cells assessed as increase in gamma-H2AX protein level at 2 uM after 1 to 2 hrs by Western blot analysis. It is filed as functional, cell-based. Summed up: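 HT29 cells treated 1 or 2 h, DMSO as diluent control. Total lysates immunoblotted for γ-H2AX (15 kDa), with β-actin (42 kDa) as loading reference; both probed on separate sections of one membrane.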

For assay [11], the system named is HT-29. Nature of the assay: Cell cycle arrest in human HT-29 cells assessed as accumulation at G0/G1 phase at 0.18 uM after 24 hrs by propidium iodide staining based FACS analysis (reference value: 50.25 +/- 1.19%). In kind it is functional.
Assay [12] concerns HT-29. Nature of the assay: Cell cycle arrest in human HT-29 cells assessed as accumulation at S phase at 0.18 uM after 24 hrs by propidium iodide staining based FACS analysis (reference value: 33.05 +/- 2.22%). It is filed as functional.
Assay [13] deals with HT-29. The assay can be described thus: Cell cycle arrest in human HT-29 cells assessed as accumulation at G2/M phase at 0.18 uM after 24 hrs by propidium iodide staining based FACS analysis (reference value: 16.7 +/- 1.55%). In kind it is functional.
The subject of assay [14] is HT-29. Nature of the assay: Upregulation of phosphorylated BubR1 level in human HT-29 cells after 16 hrs by immuno-blot analysis. In kind it is functional, cell-based.
In a further assay the test system is A549. Nature of the assay: Antiproliferative activity against human A549 cells after 72 hrs by MTS assay. In kind it is functional, cell-based. The following applies: A549, 72 h. Summed up: (§1)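 MTS (CellTiter 96 AQueous One) read-out after 72 h exposure; compounds first screened at 50 µM, with ≥50% inhibition versus vehicle-treated cells counted as active. Actives were then tested at various concentrations to give IC50 (concentration causing 50% proliferation inhibition). Triplicate wells, three independent experiments, mean ± SD. 5-FU as positive control.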

Assay [15] has as its system MCF7. Nature of the assay: Antiproliferative activity against human MCF7 cells after 72 hrs by MTS assay. In kind it is functional, cell-based. The note with it: MCF7, 72 h. Summed up: as §1
In a further assay the test system is HeLa. The assay can be described thus: Antiproliferative activity against human HeLa cells after 72 hrs by MTS assay. In kind it is functional, cell-based. Summed up:
as §1

Assay [16] concerns HT-29. Nature of the assay: Antiproliferative activity against human HT-29 cells after 72 hrs by MTS assay. In kind it is functional, cell-based. The note with it: HT-29, 72 h. Summed up: as §1
A general note: Formazan colour is commonly taken as a measure of viable cells.

Assay [17] is described as follows: Antiproliferative activity against human HCT116 cells after 72 hrs by MTS assay. The note with it: HCT-116, 72 h. In kind it is functional, cell-based. Summed up: as §1
The test system of assay [18] is HT-29. Nature of the assay: Induction of DNA damage in human HT-29 cells assessed as gamma-H2AX foci formation after 1 to 2 hrs by DAPI staining based indirect immunofluorescence assay. It is filed as functional, cell-based. Summed up:
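HT29 cells treated 1 or 2 h alongside CPT (2 µM) and DMSO diluent, fixed, immunostained with mouse monoclonal anti-γ-H2AX (clone JBW301, 1:1500) and counterstained with DAPI for DNA; γ-H2AX foci scored by indirect immunofluorescence.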

Assay [19] concerns the target T1, Tubulin (Sus scrofa) (UniProt P02554+P02550). Nature of the assay: Induction of porcine neuronal tubulin polymerization at 10 uM after 60 mins by spectrometric analysis. In kind it is protein assay. Summed up: (§2)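 Cell-free tubulin polymerization run by a commercial kit protocol; assembly followed as rise in absorbance at 340 nm over 60 min at 37 °C, with Taxol as reference.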

Assay [20] has as its target T1, Tubulin (Sus scrofa). Nature of the assay: Induction of porcine neuronal tubulin polymerization at 15 uM after 60 mins by spectrometric analysis. In kind it is protein assay. Summed up:
as §2

Assay [21] has as its system HT-29. Nature of the assay: Induction of DNA damage in human HT-29 cells assessed as increase in gamma-H2AX protein level after 1 to 2 hrs by Western blot analysis. In kind it is functional, cell-based. Summed up:
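Total lysates of HT29 cells treated 1 or 2 h, with CPT (2 µM) and DMSO diluent as comparators, immunoblotted for γ-H2AX (15 kDa), with β-actin (42 kDa) as loading control probed on a separate section of the same membrane.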
A general note: A western blot detects proteins with antibodies after separation by electrophoresis.

As usually defined, the IC50 is the concentration that gives 50% inhibition.

T1 sequence (P02550 whole entry, looked up): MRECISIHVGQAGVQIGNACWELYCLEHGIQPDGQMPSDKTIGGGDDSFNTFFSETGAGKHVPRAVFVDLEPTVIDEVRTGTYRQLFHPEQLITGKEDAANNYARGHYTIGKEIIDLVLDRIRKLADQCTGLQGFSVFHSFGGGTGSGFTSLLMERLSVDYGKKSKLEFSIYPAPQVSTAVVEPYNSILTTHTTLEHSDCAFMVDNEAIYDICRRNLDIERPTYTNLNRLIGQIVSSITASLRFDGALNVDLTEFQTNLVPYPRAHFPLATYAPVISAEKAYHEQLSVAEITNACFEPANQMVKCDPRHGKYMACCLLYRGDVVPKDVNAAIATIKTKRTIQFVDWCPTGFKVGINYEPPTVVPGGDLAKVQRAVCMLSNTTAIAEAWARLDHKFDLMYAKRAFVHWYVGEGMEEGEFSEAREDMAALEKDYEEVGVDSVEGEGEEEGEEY
T1 sequence (P02554 whole entry, looked up): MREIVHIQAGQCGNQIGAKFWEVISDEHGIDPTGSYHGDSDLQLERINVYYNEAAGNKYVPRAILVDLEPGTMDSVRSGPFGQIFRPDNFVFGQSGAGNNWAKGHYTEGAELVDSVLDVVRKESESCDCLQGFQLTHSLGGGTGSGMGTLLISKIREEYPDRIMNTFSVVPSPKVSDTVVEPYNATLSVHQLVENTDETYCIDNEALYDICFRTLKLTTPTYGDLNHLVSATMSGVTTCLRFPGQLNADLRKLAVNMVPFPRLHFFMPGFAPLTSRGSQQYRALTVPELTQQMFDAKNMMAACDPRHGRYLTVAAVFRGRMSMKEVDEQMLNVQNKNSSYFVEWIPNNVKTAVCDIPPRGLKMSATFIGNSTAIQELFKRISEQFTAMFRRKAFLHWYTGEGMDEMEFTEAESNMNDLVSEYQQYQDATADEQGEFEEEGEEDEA

Consider `O=c1c2cc(Cl)ccc2nc(/C=C/c2ccccc2)n1-c1ncccn1`, for which the IC50 in the assay with CA46 came to 1 µM; in the assay with MCF7 [1], 0.34 µM.

For the compound `O=c1[nH]cc(F)c(=O)[nH]1` [FLUOROURACIL], the Activity in the assay with HT-29 [2] was determined as 5.42%; in the assay on HT-29 [3] it was 91.11%; in the assay with HT-29 [4], 3.48%. In addition, the Activity_index with HT-29 [5] was found to be 2.28; with HT-29 [6], 2.09; in the assay on HT-29 [7], 0.29; with HT-29 [8], 0.23.

In the case of `CC[C@@]1(O)C(=O)OCc2c1cc1n(c2=O)Cc2cc3ccccc3nc2-1` [CAMPTOTHECIN], the Activity_index in the assay on HT-29 [5] worked out at 1.55; with HT-29 [6], 1.11; in the assay on HT-29 [7], 0.33. Further, the outcome in the assay with HT-29 [9] and with HT-29 [10] was Active.

For the compound `COC(=O)Nc1nc2cc(C(=O)c3cccs3)ccc2[nH]1` [NOCODAZOLE], the Activity_index in the assay on HT-29 [5] amounted to 5.22; with HT-29 [6] it was 11.4; in the assay on HT-29 [7] it was 25.61; in the assay with HT-29 [8], 64.81.

As for `CC(=O)O[C@H]1C(=O)[C@@]2(C)[C@H]([C@H](OC(=O)c3ccccc3)[C@]3(O)C[C@H](OC(=O)[C@H](O)[C@@H](NC(=O)c4ccccc4)c4ccccc4)C(C)=C1C3(C)C)[C@]1(OC(C)=O)CO[C@@H]1C[C@@H]2O` [PACLITAXEL], the figures for the Activity in the assay on HT-29 [11], in the assay on HT-29 [12] and in the assay with HT-29 [13] were 1.7%, 17.6% and 80.71%, respectively. The result in the assay with HT-29 [14] was Active.

Take `COc1ccc(CNC(=S)SCc2nc3ccccc3c(=O)[nH]2)cc1`: the IC50 was 7.27 µM in the assay with A549; 10.9 µM in the assay on MCF7 [15]; 12.2 µM in the assay with HeLa; 5.53 µM with HT-29 [16]; 22.7 µM in assay [17]. Besides, the Activity in the assay on HT-29 [2] is on record as 16.45%; with HT-29 [3], 28.25%; with HT-29 [4] it was 55.31%. For the same compound, the result in the assay with HT-29 [18], at Tubulin (Sus scrofa) [19] and in the assay with HT-29 [21] was inactive. Moreover, the Activity_index stood at 4.66 with HT-29 [5], 7.75 in the assay with HT-29 [6], 10.15 in the assay on HT-29 [7] and 37.85 in the assay on HT-29 [8]. The outcome at Tubulin (Sus scrofa) [20] and in the assay with HT-29 [14] was Active.

Regarding `O=c1[nH]c(CSC(=S)NCc2ccncc2)nc2ccccc12`, the concentration for half-maximal inhibition (IC50) in the assay with A549 was 6.13 µM; in the assay with MCF7 [15] it was 16.1 µM; in the assay on HeLa, 12.5 µM; with HT-29 [16], 16 µM; in assay [17], 6.67 µM.

Regarding `O=c1[nH]c(CSC(=S)NCc2ccc(C(F)(F)F)nc2)nc2ccccc12`, the IC50 in the assay on A549 was determined as 12.9 µM; in the assay on MCF7 [15], 19.2 µM; in the assay on HeLa, 28.4 µM; in the assay with HT-29 [16] it was 16.5 µM; in assay [17], 16.7 µM.

Regarding `COc1ccccc1CNC(=S)SCc1nc2ccccc2c(=O)[nH]1`, the IC50 in the assay on A549 turned out to be 12 µM; in the assay on MCF7 [15], 14.8 µM; in the assay on HeLa, 16.5 µM; in the assay on HT-29 [16] it was 12.3 µM; in assay [17] it was 30.6 µM.
